Reference: ChEMBL document CHEMBL3407339, “A novel series of thiazolyl-pyrazoline derivatives: synthesis and evaluation of antifungal activity, cytotoxicity and genotoxicity” (Eur J Med Chem, 2015)
Converted amounts (≈) assume the structure as drawn.

Experiments:
Nakaseomyces glabratus = assay: Antifungal activity against Candida glabrata clinical isolate after 48 hrs by broth microdilution assay; format: functional
Outline: (§1)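 Broth microdilution of DMSO stocks serially diluted in sterile water (4 to 0.0039 mg/mL). Yeasts grown on SDA at 37 °C for 24 h, suspended in double-strength PDB at 10⁵ spores/mL. Incubated at 37 °C for 48 h, then sprayed with 0.5% aqueous TTC. MIC = lowest concentration inhibiting visible growth. Ketoconazole reference.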

Candida albicans = assay: Antifungal activity against Candida albicans ATCC 90028 after 48 hrs by broth microdilution assay; format: functional; conditions: ATCC 90028, 48 h; outline: as §1
Candida tropicalis = assay: Antifungal activity against Candida tropicalis NRLL Y 12968 after 48 hrs by broth microdilution assay; format: functional; conditions: NRLL Y 12968, 48 h; outline: as §1
Pichia kudriavzevii = assay: Antifungal activity against Candida krusei NRLL Y 7179 after 48 hrs by broth microdilution assay; format: functional; conditions: NRLL Y 7179, 48 h; outline: as §1
[Candida] zeylanoides = Antifungal activity against Candida zeylanoides NRLL Y 1774 after 48 hrs by broth microdilution assay; format: functional; conditions: Dujonia zeylanoides, NRLL Y 1774, 48 h; outline: as §1
Candida parapsilosis = assay: Antifungal activity against Candida parapsilosis NRLL Y 12696 after 48 hrs by broth microdilution assay; format: functional; conditions: Lodderomyces parapsilosis, NRLL Y 12696, 48 h; outline: as §1
Aspergillus flavus = assay: Antifungal activity against Aspergillus flavus NRRL 980 after 72 hrs by broth microdilution assay; format: functional; conditions: NRRL 980, 72 h
Outline: (§2)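 Compounds dissolved in DMSO, diluted in sterile distilled water from 4 to 0.0039 mg/mL. Molds grown on PDA at 25 °C for 5 days, suspended in double-strength PDB at 10⁵ spores/mL. Incubated at 25 °C for 72 h; mycelial growth read under stereo microscope. MIC = lowest concentration inhibiting visible growth. Ketoconazole reference.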

Aspergillus niger = assay: Antifungal activity against Aspergillus niger ATCC 1094 after 72 hrs by broth microdilution assay; format: functional; conditions: ATCC 1094, 72 h; outline: as §2
Aspergillus parasiticus = assay: Antifungal activity against Aspergillus parasiticus NRRL 465 after 72 hrs by broth microdilution assay; format: functional; conditions: NRRL 465, 72 h; outline: as §2
Fusarium solani = assay: Antifungal activity against Fusarium solani NRRL 13414 after 72 hrs by broth microdilution assay; format: functional; conditions: NRRL 13414, 72 h; outline: as §2
Salmonella typhimurium [1] = assay: Mutagenicity in Salmonella typhimurium TA98 at 0.156 mg/ml after 48 hrs by AMES MPF assay in presence of Sprague-Dawley rat liver microsomal S9 fraction relative to baseline; format: toxicity, organism-based; conditions: salmonella enterica subsp. enterica serovar typhimurium
Outline: (§3)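 Ames MPF fluctuation test with TA98/TA100. Overnight cultures (37 °C, 14–16 h) mixed with exposure medium; ±Aroclor-1254-induced rat liver S9 (final 4.5% v/v). Compounds in DMSO, 0.156–5 mg/mL. 90 min exposure at 37 °C, then indicator medium; 48 wells per concentration, 48 h at 37 °C, in triplicate. Yellow wells counted; fold induction over baseline (mean + 1 SD of zero-dose control).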

Salmonella typhimurium [2] = assay: Mutagenicity in Salmonella typhimurium TA98 at 0.3125 mg/ml after 48 hrs by AMES MPF assay in presence of Sprague-Dawley rat liver microsomal S9 fraction relative to baseline; format: toxicity, organism-based; conditions: salmonella enterica subsp. enterica serovar typhimurium; outline: as §3
Salmonella typhimurium [3] = assay: Mutagenicity in Salmonella typhimurium TA98 at 0.625 mg/ml after 48 hrs by AMES MPF assay in presence of Sprague-Dawley rat liver microsomal S9 fraction relative to baseline; format: toxicity, organism-based; conditions: salmonella enterica subsp. enterica serovar typhimurium; outline: as §3
Salmonella typhimurium [4] = assay: Mutagenicity in Salmonella typhimurium TA98 at 1.25 mg/ml after 48 hrs by AMES MPF assay in presence of Sprague-Dawley rat liver microsomal S9 fraction relative to baseline; format: toxicity, organism-based; conditions: salmonella enterica subsp. enterica serovar typhimurium; outline: as §3
Salmonella typhimurium [5] = assay: Mutagenicity in Salmonella typhimurium TA98 at 2.5 mg/ml after 48 hrs by AMES MPF assay in presence of Sprague-Dawley rat liver microsomal S9 fraction relative to baseline; format: toxicity, organism-based; conditions: salmonella enterica subsp. enterica serovar typhimurium; outline: as §3
Salmonella typhimurium [6] = assay: Mutagenicity in Salmonella typhimurium TA98 at 5 mg/ml after 48 hrs by AMES MPF assay in presence of Sprague-Dawley rat liver microsomal S9 fraction relative to baseline; format: toxicity, organism-based; conditions: salmonella enterica subsp. enterica serovar typhimurium; outline: as §3
Salmonella typhimurium [7] = assay: Mutagenicity in Salmonella typhimurium TA98 at 0.156 mg/ml after 48 hrs by AMES MPF assay in absence of Sprague-Dawley rat liver microsomal S9 fraction relative to baseline; format: toxicity, organism-based; conditions: salmonella enterica subsp. enterica serovar typhimurium; outline: as §3
Salmonella typhimurium [8] = assay: Mutagenicity in Salmonella typhimurium TA98 at 0.3125 mg/ml after 48 hrs by AMES MPF assay in absence of Sprague-Dawley rat liver microsomal S9 fraction relative to baseline; format: toxicity, organism-based; conditions: salmonella enterica subsp. enterica serovar typhimurium; outline: as §3
Salmonella typhimurium [9] = assay: Mutagenicity in Salmonella typhimurium TA98 at 0.625 mg/ml after 48 hrs by AMES MPF assay in absence of Sprague-Dawley rat liver microsomal S9 fraction relative to baseline; format: toxicity, organism-based; conditions: salmonella enterica subsp. enterica serovar typhimurium; outline: as §3
Salmonella typhimurium [10] = assay: Mutagenicity in Salmonella typhimurium TA98 at 1.25 mg/ml after 48 hrs by AMES MPF assay in absence of Sprague-Dawley rat liver microsomal S9 fraction relative to baseline; format: toxicity, organism-based; conditions: salmonella enterica subsp. enterica serovar typhimurium; outline: as §3
Salmonella typhimurium [11] = assay: Mutagenicity in Salmonella typhimurium TA98 at 2.5 mg/ml after 48 hrs by AMES MPF assay in absence of Sprague-Dawley rat liver microsomal S9 fraction relative to baseline; format: toxicity, organism-based; conditions: salmonella enterica subsp. enterica serovar typhimurium; outline: as §3
Salmonella typhimurium [12] = assay: Mutagenicity in Salmonella typhimurium TA98 at 5 mg/ml after 48 hrs by AMES MPF assay in absence of Sprague-Dawley rat liver microsomal S9 fraction relative to baseline; format: toxicity, organism-based; conditions: salmonella enterica subsp. enterica serovar typhimurium; outline: as §3
Salmonella typhimurium [13] = assay: Mutagenicity in Salmonella typhimurium TA100 at 0.156 mg/ml after 48 hrs by AMES MPF assay in presence of Sprague-Dawley rat liver microsomal S9 fraction relative to baseline; format: toxicity, organism-based; conditions: salmonella enterica subsp. enterica serovar typhimurium; outline: as §3
Salmonella typhimurium [14] = assay: Mutagenicity in Salmonella typhimurium TA100 at 0.3125 mg/ml after 48 hrs by AMES MPF assay in presence of Sprague-Dawley rat liver microsomal S9 fraction relative to baseline; format: toxicity, organism-based; conditions: salmonella enterica subsp. enterica serovar typhimurium; outline: as §3
Salmonella typhimurium [15] = assay: Mutagenicity in Salmonella typhimurium TA100 at 0.625 mg/ml after 48 hrs by AMES MPF assay in presence of Sprague-Dawley rat liver microsomal S9 fraction relative to baseline; format: toxicity, organism-based; conditions: salmonella enterica subsp. enterica serovar typhimurium; outline: as §3
Salmonella typhimurium [16] = assay: Mutagenicity in Salmonella typhimurium TA100 at 1.25 mg/ml after 48 hrs by AMES MPF assay in presence of Sprague-Dawley rat liver microsomal S9 fraction relative to baseline; format: toxicity, organism-based; conditions: salmonella enterica subsp. enterica serovar typhimurium; outline: as §3
Salmonella typhimurium [17] = assay: Mutagenicity in Salmonella typhimurium TA100 at 2.5 mg/ml after 48 hrs by AMES MPF assay in presence of Sprague-Dawley rat liver microsomal S9 fraction relative to baseline; format: toxicity, organism-based; conditions: salmonella enterica subsp. enterica serovar typhimurium; outline: as §3
Salmonella typhimurium [18] = assay: Mutagenicity in Salmonella typhimurium TA100 at 5 mg/ml after 48 hrs by AMES MPF assay in presence of Sprague-Dawley rat liver microsomal S9 fraction relative to baseline; format: toxicity, organism-based; conditions: salmonella enterica subsp. enterica serovar typhimurium; outline: as §3
Salmonella typhimurium [19] = assay: Mutagenicity in Salmonella typhimurium TA100 at 0.156 mg/ml after 48 hrs by AMES MPF assay in absence of Sprague-Dawley rat liver microsomal S9 fraction relative to baseline; format: toxicity, organism-based; conditions: salmonella enterica subsp. enterica serovar typhimurium; outline: as §3
Salmonella typhimurium [20] = assay: Mutagenicity in Salmonella typhimurium TA100 at 0.3125 mg/ml after 48 hrs by AMES MPF assay in absence of Sprague-Dawley rat liver microsomal S9 fraction relative to baseline; format: toxicity, organism-based; conditions: salmonella enterica subsp. enterica serovar typhimurium; outline: as §3
Salmonella typhimurium [21] = assay: Mutagenicity in Salmonella typhimurium TA100 at 0.625 mg/ml after 48 hrs by AMES MPF assay in absence of Sprague-Dawley rat liver microsomal S9 fraction relative to baseline; format: toxicity, organism-based; conditions: salmonella enterica subsp. enterica serovar typhimurium; outline: as §3
Salmonella typhimurium [22] = assay: Mutagenicity in Salmonella typhimurium TA100 at 1.25 mg/ml after 48 hrs by AMES MPF assay in absence of Sprague-Dawley rat liver microsomal S9 fraction relative to baseline; format: toxicity, organism-based; conditions: salmonella enterica subsp. enterica serovar typhimurium; outline: as §3
Salmonella typhimurium [23] = assay: Mutagenicity in Salmonella typhimurium TA100 at 2.5 mg/ml after 48 hrs by AMES MPF assay in absence of Sprague-Dawley rat liver microsomal S9 fraction relative to baseline; format: toxicity, organism-based; conditions: salmonella enterica subsp. enterica serovar typhimurium; outline: as §3
Salmonella typhimurium [24] = assay: Mutagenicity in Salmonella typhimurium TA100 at 5 mg/ml after 48 hrs by AMES MPF assay in absence of Sprague-Dawley rat liver microsomal S9 fraction relative to baseline; format: toxicity, organism-based; conditions: salmonella enterica subsp. enterica serovar typhimurium; outline: as §3
A549 = assay: Antiproliferative activity against human A549 cells after 24 hrs by XTT assay; format: functional, cell-based; conditions: A549, 24 h
Outline: (§4)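 A549 cells in RPMI and NIH/3T3 cells in DMEM, each with fetal calf serum, antibiotics and 7.5% NaHCO₃, at 37 °C, 5% CO₂. Seeded at 20,000 cells/well, 24 h, then compounds added in medium at 500–3.9 doses (final DMSO <0.1%) for 24 h. XTT read after 3 h at 480 nm (ref 680 nm). IC₅₀ by non-linear regression; triplicates; cisplatin control.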

[25] = Cytotoxicity against mouse NIH/3T3 cells after 24 hrs by XTT assay; format: cell-based; conditions: NIH3T3, 24 h; outline: as §4

Row | SMILES | MIC (Nakaseomyces glabratus) | MIC (Candida albicans) | MIC (Candida tropicalis) | MIC (Pichia kudriavzevii) | MIC ([Candida] zeylanoides) | MIC (Candida parapsilosis) | MIC (Aspergillus flavus) | MIC (Aspergillus niger) | MIC (Aspergillus parasiticus) | MIC (Fusarium solani) | fold change (FC) (Salmonella typhimurium [1]) | fold change (FC) (Salmonella typhimurium [2]) | fold change (FC) (Salmonella typhimurium [3]) | fold change (FC) (Salmonella typhimurium [4]) | fold change (FC) (Salmonella typhimurium [5]) | fold change (FC) (Salmonella typhimurium [6]) | fold change (FC) (Salmonella typhimurium [7]) | fold change (FC) (Salmonella typhimurium [8]) | fold change (FC) (Salmonella typhimurium [9]) | fold change (FC) (Salmonella typhimurium [10]) | further results
1 | Fc1ccc(C2CC(c3ccc(Cl)s3)=NN2c2nc(-c3ccc(Br)cc3)cs2)cc1 (configuration not stated) | 125 µg/mL (≈ 241 µM) | 250 µg/mL (≈ 482 µM) | 250 µg/mL (≈ 482 µM) | 250 µg/mL (≈ 482 µM) | 250 µg/mL (≈ 482 µM) | 250 µg/mL (≈ 482 µM) | 125 µg/mL (≈ 241 µM) | 250 µg/mL (≈ 482 µM) | 250 µg/mL (≈ 482 µM) | 250 µg/mL (≈ 482 µM) | 0.68 | 0.81 | 0.95 | 0.81 | 0.68 | 0.81 | 0 | 0.32 | 0 | 0 | fold change (FC) (Salmonella typhimurium [11]): 0; fold change (FC) (Salmonella typhimurium [12]): 0; fold change (FC) (Salmonella typhimurium [13]): 2.77; fold change (FC) (Salmonella typhimurium [14]): 3.92; fold change (FC) (Salmonella typhimurium [15]): 3.92; fold change (FC) (Salmonella typhimurium [16]): 5.08; fold change (FC) (Salmonella typhimurium [17]): 3.92; fold change (FC) (Salmonella typhimurium [18]): 2.54; fold change (FC) (Salmonella typhimurium [19]): 1; fold change (FC) (Salmonella typhimurium [20]): 1; fold change (FC) (Salmonella typhimurium [21]): 0.33; fold change (FC) (Salmonella typhimurium [22]): 0; fold change (FC) (Salmonella typhimurium [23]): 0.33; fold change (FC) (Salmonella typhimurium [24]): 2; IC50 (A549): 62.5 µg/mL (≈ 120 µM); IC50 [25]: > 500 µg/mL
2 | Fc1ccc(C2CC(c3ccc(Cl)s3)=NN2c2nc(-c3ccc(C(F)(F)F)cc3)cs2)cc1 (configuration not stated) | 125 µg/mL (≈ 246 µM) | 500 µg/mL (≈ 984 µM) | 500 µg/mL (≈ 984 µM) | 1000 µg/mL (≈ 1970 µM) | 500 µg/mL (≈ 984 µM) | 500 µg/mL (≈ 984 µM) | 125 µg/mL (≈ 246 µM) | 250 µg/mL (≈ 492 µM) | 250 µg/mL (≈ 492 µM) | 250 µg/mL (≈ 492 µM) | 0.87 | 0.55 | 1.09 | 0.22 | 0.33 | 0.98 | 0 | 0.33 | 0.67 | 0.67 | fold change (FC) (Salmonella typhimurium [11]): 0; fold change (FC) (Salmonella typhimurium [12]): 0.67; fold change (FC) (Salmonella typhimurium [13]): 2.08; fold change (FC) (Salmonella typhimurium [14]): 2.31; fold change (FC) (Salmonella typhimurium [15]): 2.54; fold change (FC) (Salmonella typhimurium [16]): 2.77; fold change (FC) (Salmonella typhimurium [17]): 2.31; fold change (FC) (Salmonella typhimurium [18]): 2.31; fold change (FC) (Salmonella typhimurium [19]): 0.67; fold change (FC) (Salmonella typhimurium [20]): 1; fold change (FC) (Salmonella typhimurium [21]): 1.33; fold change (FC) (Salmonella typhimurium [22]): 3; fold change (FC) (Salmonella typhimurium [23]): 1.33; fold change (FC) (Salmonella typhimurium [24]): 2.67; IC50 (A549): > 500 µg/mL; IC50 [25]: > 500 µg/mL
